Six compounds from ChEMBL document CHEMBL1921692 (J Med Chem, 2011) can be followed below.

Active and inactive are the calls of the source. Bounds are passed on as bounds.

Series [1] in a line: Permeability across mucosal to serosal side in human Caco2 cells. Type of series: ADME, cell-based. The following applies: Caco-2, read-out: permeability. On the technique in general: Caco-2 cells form a polarised layer with tight junctions and transporters.
Series [2] in a line: Clearance in Sprague-Dawley rat at 2 m/kg, iv. Type of series: ADME, organism-based. The following applies: in vivo.
Series [3] can be described thus: Cmax in cynomolgus monkey at 8 mg/kg, po. Type of series: ADME, organism-based, Macaca fascicularis. Also on record: dose 8 mg/kg, route oral. To be noted: in vivo.
Series [4] addresses T1, Growth hormone secretagogue receptor type 1 (Homo sapiens, UniProt Q92847). Briefly: Agonist activity at human GRLN receptor expressed in HEK293 cells assessed as calcium binding by Ca2+ bioluminescence aequorin assay. Type of series: functional, cell-based. The gist of the method:
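HEK-293 cells expressing human GRLN. Ca2+ bioluminescence read out by aequorin. Duplicate samples, maximum tolerated interassay variability ±10%. Full agonism defined as maximal response >70% of that of octanoylated human ghrelin.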

The nature of series [5]: Half life in human liver microsomes. Type of series: ADME, Microsome. A general note: Liver microsomes are a subcellular fraction often used to study metabolism.
Series [6] has as its target Cytochrome P450 2D6 (Homo sapiens, UniProt P10635). The series can be described thus: Inhibition of human CYP2D6. Type of series: ADME.
Series [7] is described as follows: Cmax in Sprague-Dawley rat at 8 mg/kg, po. It is filed as ADME, organism-based. Also on record: dose 8 mg/kg, route oral. To be noted: in vivo. The gist of the method: (§1)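 Male Sprague−Dawley rats (250 ± 20 g), 3 per compound in a single experiment, gavage 8 mg/kg in physiological saline. Blood taken at 12 time points over 6 h into K3EDTA tubes. Plasma stored at −20 °C, assayed by LC-MS/MS, noncompartmental analysis.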

Series [8] deals with Cytochrome P450 2C19 (Homo sapiens, UniProt P33261). Briefly: Inhibition of human CYP2C19. It is filed as ADME.
For series [9], the system named is Cynomolgus monkey. The series can be described thus: Oral bioavailability in cynomolgus monkey at […]. The following applies: in vivo.
Series [10] in a line: AUC (0 to infinity) in Sprague-Dawley rat at 8 mg/kg, po. Also on record: time infinity, dose 8 mg/kg, route oral. To be noted: plasma. Type of series: ADME, organism-based. Summed up: as §1
For series [11], the system named is Cynomolgus monkey. Briefly: AUC (0 to infinity) in cynomolgus monkey at […], po. To be noted: in vivo.
Series [12] is described as follows: Clearance in cynomolgus monkey at 0.5 mg/kg, iv. The following applies: in vivo.
Series [13] concerns the target Cytochrome P450 3A4 (Homo sapiens, UniProt P08684). Briefly: Inhibition of human CYP3A4. Type of series: ADME.
Series [14] can be described thus: Drug metabolism in rat liver microsomes after 15 mins. It is filed as ADME, Microsome. To be noted: read-out: Drug metabolism.
Series [15] is described as follows: Oral bioavailability in Sprague-Dawley rat at 8 mg/kg. The following applies: in vivo.
Series [16] can be described thus: Permeability across serosal to mucosal side human Caco2 cells. Type of series: ADME, cell-based. The following applies: Caco-2, read-out: permeability.
In series [17] the target is T2, Cytochrome P450 1A2 (Homo sapiens, UniProt P05177).
T2 sequence (P05177 whole entry): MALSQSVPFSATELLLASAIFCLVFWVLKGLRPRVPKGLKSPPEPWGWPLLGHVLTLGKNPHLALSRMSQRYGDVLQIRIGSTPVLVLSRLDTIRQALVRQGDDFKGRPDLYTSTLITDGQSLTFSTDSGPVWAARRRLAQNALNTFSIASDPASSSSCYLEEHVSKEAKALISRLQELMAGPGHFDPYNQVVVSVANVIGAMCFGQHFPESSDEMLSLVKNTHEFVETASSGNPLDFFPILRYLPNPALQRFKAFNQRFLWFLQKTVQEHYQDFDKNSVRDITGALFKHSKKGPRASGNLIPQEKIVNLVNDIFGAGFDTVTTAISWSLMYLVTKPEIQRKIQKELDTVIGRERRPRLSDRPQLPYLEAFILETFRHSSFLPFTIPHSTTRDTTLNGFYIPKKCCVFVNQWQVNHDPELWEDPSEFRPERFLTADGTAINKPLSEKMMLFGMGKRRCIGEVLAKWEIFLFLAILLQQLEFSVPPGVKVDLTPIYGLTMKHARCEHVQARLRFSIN
Briefly: Inhibition of human CYP1A2. Type of series: ADME.

Series [18] is described as follows: Volume of distribution at steady state in cynomolgus monkey at 0.5 mg/kg, iv. The following applies: in vivo, read-out: Vdss.
A short description of series [19]: Volume of distribution at steady state in Sprague-Dawley rat at 2 m/kg, iv. It is filed as ADME, organism-based. The following applies: in vivo, read-out: Vdss.
The target in series [20] is Cytochrome P450 2C9 (Homo sapiens, UniProt P11712). The series can be described thus: Inhibition of human CYP2C9. Type of series: ADME.
Series [21] is described as follows: Elimination half life in Sprague-Dawley rat at 2 m/kg, iv. It is filed as ADME, organism-based. The following applies: in vivo, read-out: beta t1/2.
Series [22] can be described thus: Elimination half life in cynomolgus monkey at 0.5 mg/kg, iv. The following applies: in vivo, read-out: beta t1/2.
For series [23], the system named is Rattus norvegicus. Briefly: Induction of gastric emptying in overnight-fasted iv dosed Wistar rat measured after 15 mins by […] analysis. It is filed as functional, organism-based, Stomach. The gist of the method:
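Overnight-fasted male Wistar rats (200 ± 20 g), N = 5 per point. Compound given IV in 9% 2-hydroxypropyl-β-cyclodextrin together with an oral 2% methylcellulose meal containing 0.05% phenol red (2 mL). Sacrifice 15 min later; phenol red left in stomach read at 560 nm. […] Metoclopramide positive control at 10 mg/kg IV.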

The target in series [24] is T1, Growth hormone secretagogue receptor type 1. Briefly: Displacement of [125I-His9]-ghrelin from human GRLN receptor by radioligand binding assay. Summed up:
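Competitive binding on isolated membranes expressing GRLN, with 125I-His-9 octanoylated ghrelin as radioligand.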

The target is the same in series [25]. Briefly: Partial agonist activity at GRLN receptor at 3 uM by aequorin assay. It is filed as functional. Summed up:
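Aequorin Ca2+ bioluminescence in HEK-293 cells expressing human GRLN. Response at a 3 μM test concentration expressed relative to the maximal response to octanoylated human ghrelin.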

Series [26] can be described thus: Dissociation constant, pKa of the compound. Type of series: physicochemical.
Series [27] in a line: Drug excretion in Sprague-Dawley rat assessed as unchanged recovery in feces at 6 mg/kg, iv measured after 30 mins. To be noted: faeces.
Series [28] concerns Salmonella typhimurium. The series can be described thus: Induction of mutagenicity in Salmonella Typhimurium up to 5000 ug/plate by Ames test. It is filed as toxicity, organism-based. To be noted: salmonella enterica subsp. enterica serovar typhimurium. Summed up:
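Ames test run up to 5000 μg/plate.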
Background: The Ames test uses bacterial strains that need an amino acid and regain growth without it when mutated back.

Series [29] concerns Rattus norvegicus. The series can be described thus: Induction of gastric emptying in overnight-fasted po dosed Wistar rat administered 30 mins prior methylcellulose meal by […] analysis. Type of series: functional, organism-based. To be noted: Stomach.
Series [30] addresses motilin receptor (Homo sapiens) (UniProt O43193). Briefly: Selectivity ratio of EC50 for human motilin receptor to EC50 for human GRLN receptor.

T1 sequence (Q92847 whole entry): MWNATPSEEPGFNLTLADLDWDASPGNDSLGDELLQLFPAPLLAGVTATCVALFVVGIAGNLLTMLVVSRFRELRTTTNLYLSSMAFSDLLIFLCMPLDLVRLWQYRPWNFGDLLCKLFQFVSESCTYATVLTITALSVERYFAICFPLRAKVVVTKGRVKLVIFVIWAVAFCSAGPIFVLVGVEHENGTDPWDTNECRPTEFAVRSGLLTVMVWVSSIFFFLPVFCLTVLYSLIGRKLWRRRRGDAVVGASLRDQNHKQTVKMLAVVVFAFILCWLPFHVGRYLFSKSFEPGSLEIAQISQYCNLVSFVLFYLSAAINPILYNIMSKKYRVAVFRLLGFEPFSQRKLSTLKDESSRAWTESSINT
Sequence of Cytochrome P450 2C19 (P33261 whole entry): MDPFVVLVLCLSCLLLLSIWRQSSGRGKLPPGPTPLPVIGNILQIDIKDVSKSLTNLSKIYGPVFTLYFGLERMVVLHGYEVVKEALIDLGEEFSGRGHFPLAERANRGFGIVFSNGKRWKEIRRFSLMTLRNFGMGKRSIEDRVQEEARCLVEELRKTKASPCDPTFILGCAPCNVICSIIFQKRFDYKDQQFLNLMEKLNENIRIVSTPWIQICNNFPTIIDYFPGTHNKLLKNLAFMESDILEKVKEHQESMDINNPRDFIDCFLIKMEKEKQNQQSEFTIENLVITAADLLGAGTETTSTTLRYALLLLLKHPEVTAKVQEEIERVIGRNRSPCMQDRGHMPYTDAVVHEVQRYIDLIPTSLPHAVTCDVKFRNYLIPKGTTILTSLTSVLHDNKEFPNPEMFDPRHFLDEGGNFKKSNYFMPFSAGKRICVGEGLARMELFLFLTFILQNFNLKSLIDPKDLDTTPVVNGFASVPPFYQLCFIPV
Sequence of Cytochrome P450 2D6 (P10635 whole entry): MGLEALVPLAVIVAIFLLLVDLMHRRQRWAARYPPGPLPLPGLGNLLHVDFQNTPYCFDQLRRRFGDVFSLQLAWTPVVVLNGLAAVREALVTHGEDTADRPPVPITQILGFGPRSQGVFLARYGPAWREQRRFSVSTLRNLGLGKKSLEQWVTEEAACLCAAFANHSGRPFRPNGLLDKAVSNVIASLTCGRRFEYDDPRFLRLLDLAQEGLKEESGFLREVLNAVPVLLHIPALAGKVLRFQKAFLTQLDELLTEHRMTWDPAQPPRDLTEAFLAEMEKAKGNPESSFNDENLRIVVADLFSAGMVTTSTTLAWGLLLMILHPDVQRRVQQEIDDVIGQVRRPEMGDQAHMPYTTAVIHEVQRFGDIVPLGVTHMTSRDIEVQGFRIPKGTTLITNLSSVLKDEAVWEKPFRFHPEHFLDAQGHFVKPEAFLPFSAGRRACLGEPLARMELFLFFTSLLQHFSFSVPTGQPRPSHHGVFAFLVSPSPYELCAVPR
Sequence of Cytochrome P450 2C9 (P11712 whole entry): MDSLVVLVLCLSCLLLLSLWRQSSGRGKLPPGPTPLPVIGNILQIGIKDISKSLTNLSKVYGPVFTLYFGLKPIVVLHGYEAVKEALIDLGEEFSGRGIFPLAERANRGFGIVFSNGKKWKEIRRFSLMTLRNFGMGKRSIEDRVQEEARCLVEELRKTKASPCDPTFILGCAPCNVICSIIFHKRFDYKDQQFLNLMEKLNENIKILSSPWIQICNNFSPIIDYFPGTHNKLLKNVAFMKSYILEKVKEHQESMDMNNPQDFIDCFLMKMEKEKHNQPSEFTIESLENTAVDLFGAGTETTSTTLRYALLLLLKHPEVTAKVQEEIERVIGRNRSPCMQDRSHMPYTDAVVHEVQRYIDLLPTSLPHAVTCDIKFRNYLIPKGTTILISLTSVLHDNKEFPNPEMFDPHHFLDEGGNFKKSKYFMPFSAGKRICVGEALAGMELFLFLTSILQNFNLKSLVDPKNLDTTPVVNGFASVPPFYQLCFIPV
Sequence of Cytochrome P450 3A4 (P08684 whole entry): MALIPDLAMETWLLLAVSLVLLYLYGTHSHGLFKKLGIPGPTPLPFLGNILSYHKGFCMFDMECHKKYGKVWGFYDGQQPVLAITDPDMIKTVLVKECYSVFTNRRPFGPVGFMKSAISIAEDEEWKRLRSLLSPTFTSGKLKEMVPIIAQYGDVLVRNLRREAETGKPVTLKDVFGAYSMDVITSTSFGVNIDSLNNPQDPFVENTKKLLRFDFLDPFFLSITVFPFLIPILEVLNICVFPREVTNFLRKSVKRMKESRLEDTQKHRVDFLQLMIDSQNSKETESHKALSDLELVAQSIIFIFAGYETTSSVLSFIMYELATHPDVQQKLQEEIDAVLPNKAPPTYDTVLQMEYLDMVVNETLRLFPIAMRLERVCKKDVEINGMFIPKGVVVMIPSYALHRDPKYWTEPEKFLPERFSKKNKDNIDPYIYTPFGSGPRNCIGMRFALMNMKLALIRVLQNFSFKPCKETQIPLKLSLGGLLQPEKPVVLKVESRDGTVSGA

What is called clearance is a measure of how efficiently the substance is removed, as volume per time. One may read the Cmax as the maximum level reached in the sampled fluid or tissue. One may read the IC50 as the midpoint of a concentration-inhibition curve. As usually defined, the AUC(0-inf) is the area under the concentration-time curve extrapolated to infinity. Broadly, the AUC is concentration integrated over time. What is called bioavailability is dose-corrected exposure relative to a reference, in per cent. As usually defined, the Ki is the equilibrium dissociation constant of an inhibitor or competing ligand from its target. Consider `C[C@@H]1C(=O)N[C@H](Cc2ccc(F)cc2)C(=O)NCCCc2ccc(F)cc2OCCN[C@@H](C2CC2)C(=O)N1C`, for which the Papp A→B in series [1] stood at 19.8 ×10⁻⁶ cm/s. The clearance was 28 mL/min/kg in series [2] and 20 mL/min/kg in series [12]. Also, the Cmax amounted to 90 nM in [3] and 900 nM in series [7]. Besides, the EC50 was determined as 27 nM in series [4] and 1.2 mg/kg in series [23]. The half-life amounted to 41 min in [5], 44 min in series [21] and 29 min in [22]. Moreover, the IC50 in [6] was 31000 nM; in series [8], more than 100000 nM; in [13], 1200 nM; in [17], more than 100000 nM; in series [20], more than 100000 nM. The compound further had a F in series [9] of 7%. This compound also showed an AUC(0-inf) in series [10] of 1.67 µM·h. The compound further came in with an AUC in series [11] of 10.3 µM·min. In addition, the metabolised at […] in series [14] was 54%. The bioavailability in [15] was 36%. The Papp B→A in series [16] turned out to be 12.5 ×10⁻⁶ cm/s. Also, the values for the Vd in series [18] and in series [19] were 0.66 L/kg and 1.8 L/kg, respectively. In addition, the Ki in series [24] is 2.6 nM.

`C[C@@H]1C(=O)N[C@H](Cc2ccc(F)cc2)C(=O)NCCCc2ccccc2OC(C)(C)CN[C@@H](C2CC2)C(=O)N1C` displayed an Activity in [25] of 40%. The same compound registered a Ki in [24] of 12 nM.

Usually pKa stands for the negative logarithm of the acid dissociation constant. On to `C[C@@H]1CN[C@@H](C2CC2)C(=O)N(C)[C@H](C)C(=O)N[C@H](Cc2ccc(F)cc2)C(=O)NCCCc2ccccc2O1.Cl.O` [ULIMORELIN HYDROCHLORIDE], for which the Papp A→B in series [1] was found to be 15 ×10⁻⁶ cm/s. The Cmax in series [3] is 1400 nM; in series [7] it was 390 nM. Further, the EC50 stood at 29 nM in series [4] and 0.91 mg/kg in series [23]. Also, the IC50 in series [6] is 84000 nM; in series [8] it was more than 100000 nM; in series [13], 2400 nM; in series [17], more than 100000 nM; in series [20], 66000 nM. For the same compound, in series [26], the pKa was found to be 7.17. For the same compound, the F in [9] amounted to 24%. In addition, in [10], the AUC(0-inf) is 1.37 µM·h. The compound also displayed an AUC in series [11] of 75.4 µM·min. Moreover, in series [14], the metabolised at […] is 68%. Further, in [27], the dose excreted at 0.5 h was determined as 95%. In addition, the bioavailability in [15] amounted to 24%. The Papp B→A in series [16] worked out at 14 ×10⁻⁶ cm/s. Moreover, the Activity result in [28] is on record as “Non-toxic”. The same compound had a Ki in series [24] of 16 nM.

`CCCCCCCC(=O)OC[C@H](NC(=O)CNC(=O)[C@@H](N)CCCNC(=N)N)C(=O)N[C@@H](CO)C(=O)N[C@@H](Cc1ccccc1)C(=O)N[C@@H](CC(C)C)C(=O)N[C@@H](CO)C(=O)N1CCC[C@H]1C(=O)N[C@@H](CCC(=O)O)C(=O)N[C@@H](Cc1cnc[nH]1)C(=O)N[C@@H](CCC(N)=O)C(=O)N[C@@H](CCCCN)C(=O)N[C@@H](C)C(=O)N[C@@H](CCC(N)=O)C(=O)N[C@@H](CCC(N)=O)C(=O)N[C@@H](CCCNC(=N)N)C(=O)N[C@@H](CCCCN)C(=O)N[C@@H](CCC(=O)O)C(=O)N[C@@H](CO)C(=O)N[C@@H](CCCCN)C(=O)N[C@@H](CCCCN)C(=O)N1CCC[C@H]1C(=O)N1CCC[C@H]1C(=O)N[C@@H](C)C(=O)N[C@@H](CCCCN)C(=O)N[C@@H](CC(C)C)C(=O)N[C@@H](CCC(N)=O)C(=O)N1CCC[C@H]1C(=O)O` [GHRELIN]: the result in [29] was inactive. This compound also yielded an EC50 in [23] of 0.04 mg/kg.

For the compound `CC[C@H](C)[C@@H]1NCCOc2ccccc2CCCNC(=O)[C@@H](Cc2ccc(Cl)cc2)NC(=O)[C@@H](C)N(C)C1=O`, the Papp A→B in [1] is 14 ×10⁻⁶ cm/s. Moreover, the EC50 is 20 nM in series [4] and 0.39 mg/kg in series [23]. Further, the half-life in [5] amounted to 5 min; in series [21], 33 min. The compound also registered a Cmax in series [7] of 60 nM. This compound also had an AUC(0-inf) in series [10] of 0.0585 µM·h. Moreover, the outcome in series [29] was inactive. In series [14], the metabolised at […] came out at 86%. The same compound came in with a bioavailability in series [15] of 3%. For the same compound, the Papp B→A in [16] came out at 15 ×10⁻⁶ cm/s. In addition, in series [19], the Vd turned out to be 3.2 L/kg. This compound also showed a Ki in [24] of 0.35 nM.

Take `CCC[C@@H]1NCCOc2ccccc2/C=C/CNC(=O)[C@@H](Cc2ccccc2)NC(=O)CN(C)C1=O`: the EC50 in series [4] stood at 134 nM. In addition, the Ratio EC50 in series [30] was more than 100. Besides, the affinity in [24], expressed as Ki, was 86 nM.
